# “Also recorded” adds a separate entry of the source. No end group written: not given here.
# T1: Grx1 (Homo sapiens, UniProt P35754)
# T1 sequence (P35754 1-106): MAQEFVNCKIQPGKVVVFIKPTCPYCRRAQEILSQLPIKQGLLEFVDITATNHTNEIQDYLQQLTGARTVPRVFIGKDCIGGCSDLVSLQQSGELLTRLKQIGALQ
# T2: Trx1 (Homo sapiens, UniProt P10599)
# T2 sequence (P10599 1-105): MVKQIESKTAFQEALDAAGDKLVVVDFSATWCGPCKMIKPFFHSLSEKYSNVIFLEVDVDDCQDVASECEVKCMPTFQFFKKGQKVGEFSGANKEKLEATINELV
# T3: thioredoxin 1 (Trx1), human, His-tagged, purified (human, UniProt P10599 1-105)
# T3 sequence (looked up): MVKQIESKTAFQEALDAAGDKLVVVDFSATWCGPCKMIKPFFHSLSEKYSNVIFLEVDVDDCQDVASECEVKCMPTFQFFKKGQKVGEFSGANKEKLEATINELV
# T4: glutaredoxin 1 (Grx1), human, His-tagged, purified (human, UniProt P35754 1-106)
# T4 sequence (looked up): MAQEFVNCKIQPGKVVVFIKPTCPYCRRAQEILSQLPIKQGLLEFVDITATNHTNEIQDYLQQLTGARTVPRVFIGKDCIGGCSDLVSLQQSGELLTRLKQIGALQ
# Experiments:
# [1] = molecular target: T1, Grx1; test: Phage display selection; type: binding; conditions: trial 2; bait Grx1; elution with 1GP3; three rounds of bio-panning; DTT 1 mM
# [2] = molecular target: T1, Grx1; test: Grx1 de-glutathionylation enzyme assay; type: biochemical
# Method in brief: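 Coupled assay: Grx1 (40 ng) reduces Cys-SSG (100 μM), and glutathione reductase recycles the resulting GSSG while oxidising NADPH. Buffer was 0.1 M phosphate pH 7.4 with 1 mM EDTA, BSA, 0.2 mM NADPH, yeast GR (4 units) and 0.25 mM GSH. Grx1 was incubated with peptide at 10–200 μM. NADPH loss was followed at 340 nm. Initial rates were converted to percent inhibition, and values are mean ± SD, n=3 independent experiments.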
# [3] = molecular target: T2, Trx1; test: Phage display selection; type: binding; conditions: trial 3; bait Trx1; elution with 1GP3; three rounds of bio-panning; DTT 1 mM
# [4] = tested on: human Grx1; conditions: ref [53]; cited from earlier work
# [5] = tested on: GRP78; test: GRP78 induction; type: cell-based; conditions: MDA-MB-231 cells, 100 μM, 6 h
# Method in brief: (§1)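 MDA-MB-231 cells in 6 cm dishes were exposed to the test peptide, a TAT-only peptide, a scrambled-order (reverse) TAT peptide or a reference Trx1 inhibitor at 37 °C for 6 h. Cells were then lysed in TBST with 0.1% Triton X-100, 50 mM NaF and EDTA-free protease inhibitors. Equal protein was run on SDS-PAGE and blotted to PVDF. Primary antibodies (p-Ask1 Thr845, p-JNK Thr183/Tyr185, p-p38 Thr180/Tyr182, p-AMPK Thr172, GRP78, plus total proteins) were applied overnight at 4 °C, followed by HRP secondary and chemiluminescence. Data come from two or three independent experiments.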
# [6] = ref [45], [46]; cited from earlier work
# [7] = tested on: Ask1; test: Ask1 phosphorylation, Western blotting; type: cell-based; conditions: MDA-MB-231 cells, 6 h
# Method in brief: as §1
# [8] = tested on: AMPK; test: AMPK phosphorylation, Western blotting; type: cell-based; conditions: MDA-MB-231 cells, 100 μM, 6 h
# Method in brief: as §1
# [9] = tested on: Trx1-Ask1 interaction; test: Co-immunoprecipitation of Ask1 and Trx1 in cells; type: cell-based; conditions: MDA-MB-231 cells, 6 h; co-IP
# [10] = tested on: p53; test: p53 stabilization, Western blotting; type: cell-based; conditions: 100 μM, 6 h
# [11] = tested on: p38; test: p38 phosphorylation, Western blotting; type: cell-based; conditions: MDA-MB-231 cells, 100 μM, 6 h
# Method in brief: as §1
# [12] = tested on: MDA-MB-231 cells; test: Cell viability, Trypan blue assay; type: cell-based; conditions: 48 h, 37 °C, n= 2 independent experiments
# Method in brief: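 Viability was scored by Trypan blue exclusion. MDA-MB-231 cells in 6-well plates were treated with the TAT-fused test peptide, a reverse-sequence TAT control or a reference Trx1 inhibitor for 48 h at 37 °C. Cells were washed with PBS, trypsinised and resuspended in medium. They were mixed with 0.4% trypan blue and counted on an automated cell counter. Results are mean ± SD of 2 independent experiments.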
# [13] = tested on: Trx1; conditions: ref [44]; cited from earlier work
# [14] = tested on: JNK; test: JNK phosphorylation, Western blotting; type: cell-based; conditions: MDA-MB-231 cells, 100 μM, 6 h
# Method in brief: as §1
# [15] = not told
# [16] = molecular target: T3, thioredoxin 1 (Trx1), human, …; test: BLI
# [17] = molecular target: T4, glutaredoxin 1 (Grx1), human, …; test: BLI
# [18] = molecular target: T3, thioredoxin 1 (Trx1), human, …; test: pull-down
# [19] = molecular target: T4, glutaredoxin 1 (Grx1), human, …; test: SPR
# [20] = molecular target: T4, glutaredoxin 1 (Grx1), human, …; test: pull-down
molecule,measurement,setting,value
SVGSFSM [2GP1],# of colony,[1],1
ANHTMQV [1GP3],IC50,[2],46 µM
GRYAIPL [2GP2],# of colony,[1],2
RFADPRL [2TP2],# of colony,[3],1
AMYSRGT [2TP1],# of colony,[3],2
N[C@@H](CCC(=O)N[C@@H](CS)C(=O)NCC(=O)O)C(=O)O [reduced glutathione],Binding affinity with human Grx1,[4],does not have significant binding affinity
SHYNYKV [1GP2],Inhibition of Grx1 de-glutathionylation,"[2]; Cys-SSG 100 μM substrate, 0.1 M phosphate pH 7.4, peptide 10–200 μM",did not have any inhibitory activity
"CCC(C)SSc1ncc[nH]1 (centres unmarked) [PX-12, sec-butyl 2-imidazoylyl disulfide]",GRP78 induction,[5],induced expression of GRP78
same,Anti-tumor activity in clinical evaluation,[6],low anti-tumor activity
same,Ask1 phosphorylation,[7],activated Ask1 by phosphorylation
same,AMPK phosphorylation,[8],phosphorylation of AMPK
same,Disruption of Trx1-Ask1 interaction in cells,[9],disrupted the Trx1-Ask1 interaction
same,p53 stabilization,"[10]; MCF7 cells (wild-type p53, high Trx1)",induced p53 stabilization
same,p53 stabilization,[10]; MDA-MB-231 cells (mutant p53 R280K),strong stabilization of mutant p53
same,p38 phosphorylation,[11],without p38 phosphorylation
same,Cell viability,[12],significantly decreased viability; also recorded: potent cytotoxicity
same,Cys residues of Trx1 oxidized or modified,[13],catalytic C32 and redox-sensitive C73
same,JNK phosphorylation,[14],induced JNK phosphorylation
SLKTTMP [2TP3],# of colony,[3],1
ETRWPNT [2GTP1],Cell permeability,[15],poor cell permeability
same,IC50,[2],11 µM
"ETRWPNT (not fully specified (N-terminus); also: biotinylated, position not given here) [biotinylated 2GTP1 peptide (biotin-2GTP1)]",Kd,[16],2.5 µM
same,Kd,[17],1.2 µM
ETRWPNT [non-biotinylated 2GTP1],binding result,[18],binds
"ANHTMQV (not fully specified (N-terminus); also: biotin, position not given here) [biotin-1GP3]",Kd,[19],38 ± 2 µM
"SHYNYKV (not fully specified (N-terminus); also: biotin, position not given here) [biotin-1GP2]",binding result,[20],binds

# — publication PMC5856478 (Biochemistry, 2018)
